ChEMBL document CHEMBL1129264, “Mercaptoacyl dipeptides as orally active dual inhibitors of angiotensin-converting enzyme and neutral endopeptidase” (1996)

Experiments:
[1] = target: T1, Angiotensin-converting enzyme (Rattus norvegicus) (UniProt P47820); experiment: Compound was tested for plasma inhibition of Angiotensin I converting enzyme activity in the conscious rat. Expressed as Inhibition of AI pressor response at 6 hr at a dose of 12.7 mg/kg po; format: organism-based; parameters: dose 12.7 mg/kg
T1 sequence (whole entry): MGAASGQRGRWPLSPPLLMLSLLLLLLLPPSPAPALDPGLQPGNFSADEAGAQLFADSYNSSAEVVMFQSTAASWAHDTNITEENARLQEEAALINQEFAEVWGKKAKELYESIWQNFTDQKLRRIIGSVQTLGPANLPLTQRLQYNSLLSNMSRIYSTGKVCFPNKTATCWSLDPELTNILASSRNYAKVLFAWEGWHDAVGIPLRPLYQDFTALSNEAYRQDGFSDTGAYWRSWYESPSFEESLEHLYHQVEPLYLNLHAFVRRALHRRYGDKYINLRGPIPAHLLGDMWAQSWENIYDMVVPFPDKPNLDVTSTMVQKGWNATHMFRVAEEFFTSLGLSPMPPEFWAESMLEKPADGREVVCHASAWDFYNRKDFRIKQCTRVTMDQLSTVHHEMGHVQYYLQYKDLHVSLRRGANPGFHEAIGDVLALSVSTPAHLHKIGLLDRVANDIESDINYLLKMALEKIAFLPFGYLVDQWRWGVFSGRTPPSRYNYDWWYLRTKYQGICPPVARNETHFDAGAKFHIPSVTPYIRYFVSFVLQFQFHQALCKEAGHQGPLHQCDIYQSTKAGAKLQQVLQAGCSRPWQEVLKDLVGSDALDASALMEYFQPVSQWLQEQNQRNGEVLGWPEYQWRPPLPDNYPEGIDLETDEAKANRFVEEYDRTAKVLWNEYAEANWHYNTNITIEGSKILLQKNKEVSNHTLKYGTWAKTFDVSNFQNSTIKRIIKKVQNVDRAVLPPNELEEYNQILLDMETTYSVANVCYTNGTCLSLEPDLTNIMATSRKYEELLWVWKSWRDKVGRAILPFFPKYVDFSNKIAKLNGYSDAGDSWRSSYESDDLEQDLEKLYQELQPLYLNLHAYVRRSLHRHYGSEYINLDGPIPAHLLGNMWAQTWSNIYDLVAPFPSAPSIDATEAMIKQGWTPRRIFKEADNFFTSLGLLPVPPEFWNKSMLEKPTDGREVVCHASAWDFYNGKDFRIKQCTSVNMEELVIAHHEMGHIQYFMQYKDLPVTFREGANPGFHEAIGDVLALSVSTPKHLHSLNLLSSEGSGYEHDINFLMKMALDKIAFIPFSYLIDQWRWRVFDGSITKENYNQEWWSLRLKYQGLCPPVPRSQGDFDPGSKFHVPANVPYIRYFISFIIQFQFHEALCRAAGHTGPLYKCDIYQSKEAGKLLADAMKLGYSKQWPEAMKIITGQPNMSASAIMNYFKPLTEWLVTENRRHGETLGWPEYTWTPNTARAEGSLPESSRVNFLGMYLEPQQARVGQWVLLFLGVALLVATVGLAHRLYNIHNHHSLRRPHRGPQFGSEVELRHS
Method in brief: (§1)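 Male conscious normotensive Sprague-Dawley rats (275-390 g), prepared under methohexital sodium (75 mg/kg ip) with femoral arterial and venous catheters. The next day, pressor responses to three angiotensin-I challenges (300 ng/kg iv) were recorded. Compound was then given orally and angiotensin-I challenges were repeated at set times. Percent inhibition is relative to the mean of the three baseline responses.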

[2] = tested on: Rattus norvegicus; experiment: Plasma ANF Concentration in the Conscious Rat at a dose of 12.7(po)mg/kg at 0.5 h; format: functional
Method in brief: (§2)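 Male Sprague-Dawley rats (275-390 g) received femoral artery and vein catheters under ketamine (150 mg/kg)/acepromazine and recovered for 24 h, tethered, before study conscious. ratANF(99-126) was infused at 450 ng/kg/min iv for 5 h. Baseline blood was drawn at 60 min into the infusion, then compound was given po.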

[3] = target: T1, Angiotensin-converting enzyme (Rattus norvegicus); experiment: Compound was tested for plasma inhibition of Angiotensin I converting enzyme activity in the conscious rat. Expressed as Inhibition of AI pressor response at 2 hr at a dose of 12.7 mg/kg po; format: organism-based; parameters: dose 12.7 mg/kg
Method in brief: (§3)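 Male conscious normotensive Sprague-Dawley rats (275-390 g), given femoral arterial and venous catheters under methohexital sodium (75 mg/kg ip) anesthesia. Next day, pressor responses to three angiotensin-I challenges (300 ng/kg iv) recorded by direct arterial pressure. Compound then dosed orally, and AI challenge repeated at set times. Each post-dose response compared with the mean of the three baseline responses, giving % inhibition.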

[4] = target: T1, Angiotensin-converting enzyme (Rattus norvegicus); experiment: Compound was tested for plasma inhibition of Angiotensin I converting enzyme activity in the conscious rat. Expressed as Inhibition of AI pressor response at 1 hr at a dose of 12.7 mg/kg po; format: organism-based; parameters: dose 12.7 mg/kg; method in brief: as §3
[5] = tested on: Rattus norvegicus; experiment: Plasma ANF Concentration in the Conscious Rat at a dose of 12.7(po)mg/kg at 4 h; format: functional; method in brief: as §2
[6] = tested on: Rattus norvegicus; experiment: Plasma ANF Concentration in the Conscious Rat at a dose of […]; format: functional; details: in the assay text read “12.7(po)mg/kg” for “12.4(po)mg/kg”; method in brief: as §2
[7] = target: T1, Angiotensin-converting enzyme (Rattus norvegicus); experiment: Compound was tested for plasma inhibition of Angiotensin I converting enzyme activity in the conscious rat. Expressed as Inhibition of AI pressor response at 4 hr at a dose of 12.7 mg/kg po; format: organism-based; parameters: dose 12.7 mg/kg; method in brief: as §3
[8] = tested on: Rattus norvegicus; experiment: Plasma ANF Concentration in the Conscious Rat at a dose of 12.7(po)mg/kg at 1 h; format: functional; method in brief: as §2
[9] = tested on: Rattus norvegicus; experiment: Plasma ANF Concentration in the Conscious Rat at a dose of 13.2(po)mg/kg at 1 h; format: functional; method in brief: as §2
[10] = target: T1, Angiotensin-converting enzyme (Rattus norvegicus); experiment: Compound was tested for plasma inhibition of Angiotensin I converting enzyme activity in the conscious rat. Expressed as Inhibition of AI pressor response at 1 hr at a dose of 13.2 mg/kg po; format: organism-based; parameters: dose 13.2 mg/kg; method in brief: as §3
[11] = target: T1, Angiotensin-converting enzyme (Rattus norvegicus); experiment: Compound was tested for plasma inhibition of Angiotensin I converting enzyme activity in the conscious rat. Expressed as Inhibition of AI pressor response at 6 hr at a dose of 13.2 mg/kg po; format: organism-based; parameters: dose 13.2 mg/kg; method in brief: as §1
[12] = tested on: Rattus norvegicus; experiment: Plasma ANF Concentration in the Conscious Rat at a dose of 13.2(po)mg/kg at 0.5 h; format: functional; method in brief: as §2
[13] = tested on: Rattus norvegicus; experiment: Plasma ANF Concentration in the Conscious Rat at a dose of 13.2(po)mg/kg at 2 h; format: functional; method in brief: as §2
[14] = target: T1, Angiotensin-converting enzyme (Rattus norvegicus); experiment: Compound was tested for plasma inhibition of Angiotensin I converting enzyme activity in the conscious rat. Expressed as Inhibition of AI pressor response at 2 hr at a dose of 13.2 mg/kg po; format: organism-based; parameters: dose 13.2 mg/kg; method in brief: as §3
[15] = tested on: Rattus norvegicus; experiment: Plasma ANF Concentration in the Conscious Rat at a dose of 13.2(po)mg/kg at 4 h; format: functional; method in brief: as §2
[16] = target: T1, Angiotensin-converting enzyme (Rattus norvegicus); experiment: Compound was tested for plasma inhibition of Angiotensin I converting enzyme activity in the conscious rat. Expressed as Inhibition of AI pressor response at 4 hr at a dose of 13.2 mg/kg po; format: organism-based; parameters: dose 13.2 mg/kg; method in brief: as §1
[17] = target: T1, Angiotensin-converting enzyme (Rattus norvegicus); experiment: Compound was tested for plasma inhibition of Angiotensin I converting enzyme activity in the conscious rat. Expressed as Inhibition of AI pressor response at 1 hr at a dose of 13.5 mg/kg po; format: organism-based; parameters: dose 13.5 mg/kg; method in brief: as §3
[18] = target: T1, Angiotensin-converting enzyme (Rattus norvegicus); experiment: Compound was tested for plasma inhibition of Angiotensin I converting enzyme activity in the conscious rat. Expressed as Inhibition of AI pressor response at 6 hr at a dose of 13.5 mg/kg po; format: organism-based; parameters: dose 13.5 mg/kg; method in brief: as §1
[19] = tested on: Rattus norvegicus; experiment: Plasma ANF Concentration in the Conscious Rat at a dose of 13.5(po)mg/kg at 2 h; format: functional
Method in brief: (§4)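 Male Sprague-Dawley rats (275-390 g), catheterized in femoral artery and vein under ketamine (150 mg/kg)/acepromazine, tethered and recovered 24 h, studied conscious. Continuous iv rat ANF(99-126) infusion at 450 ng/kg/min for 5 h; baseline blood at 60 min, then oral dosing, sampling at 30-240 min.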

[20] = tested on: Rattus norvegicus; experiment: Plasma ANF Concentration in the Conscious Rat at a dose of 13.5(po)mg/kg at 1 h; format: functional; method in brief: as §4
[21] = tested on: Rattus norvegicus; experiment: Plasma ANF Concentration in the Conscious Rat at a dose of 13.5(po)mg/kg at 4 h; format: functional; method in brief: as §4
[22] = tested on: Rattus norvegicus; experiment: Plasma ANF Concentration in the Conscious Rat at a dose of 13.5(po)mg/kg at 0.5 h; format: functional; method in brief: as §4
[23] = target: T1, Angiotensin-converting enzyme (Rattus norvegicus); experiment: Compound was tested for plasma inhibition of Angiotensin I converting enzyme activity in the conscious rat. Expressed as Inhibition of AI pressor response at 4 hr at a dose of 13.5 mg/kg po; format: organism-based; parameters: dose 13.5 mg/kg; method in brief: as §1
[24] = target: T1, Angiotensin-converting enzyme (Rattus norvegicus); experiment: Compound was tested for plasma inhibition of Angiotensin I converting enzyme activity in the conscious rat. Expressed as Inhibition of AI pressor response at 2 hr at a dose of 13.5 mg/kg po; format: organism-based; parameters: dose 13.5 mg/kg; method in brief: as §3

CC(=O)S[C@@H](C(=O)NC1(C(=O)N[C@@H](Cc2ccc(O)cc2)C(=O)OCCC(C)C)CCCC1)C(C)C
inhibition [1]: 60% | Control [2]: 178% | inhibition [3]: 77% | inhibition [4]: 83% | Control [5]: 251% | Control [6]: 236% | inhibition [7]: 77% | Control [8]: 235%

COc1ccc(C[C@H](NC(=O)C2(NC(=O)[C@H](SC(C)=O)C(C)C)CCCC2)C(=O)OCc2cccnc2)cc1
Control [9]: 267% | inhibition [10]: 99% | inhibition [11]: 63% | Control [12]: 223% | Control [13]: 260% | inhibition [14]: 97% | Control [15]: 332% | inhibition [16]: 87%

CCOC(=O)[C@H](Cc1ccc(OC(=O)COC)cc1)NC(=O)C1(NC(=O)[C@H](SC(C)=O)C(C)C)CCCC1
inhibition [17]: 79% | inhibition [18]: 61% | Control [19]: 252% | Control [20]: 263% | Control [21]: 223% | Control [22]: 203% | inhibition [23]: 70% | inhibition [24]: 79%
